Reference: publication PMC6648324 (ACS Omega, 2019)
“And” between values parts separate entries of the source, which are not always exact repeats. Equal values may be shown once. Read-outs that look alike come from different tables or passages of the source.

What was measured:
[1] = CH3OH/H2O (80/20 w/w); I = 0.1 M (NEt4ClO4); 25.0(2) °C; [H^+] = 10^–2 M; cited from earlier work
[2] = Spectrophotometric titrations with FeNTA at pH 7.4; assay type: physicochemical; details: CH3OH/H2O (80/20 w/w), pH = 7.4 (HEPES), I = 0.1 M, 25.0(2) °C, nc = no complexation
Summary of the method: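 FeNTA made fresh from Fe(III) and solid NTA (~1:1, slight NTA excess) with a few drops of HClO4, then brought to pH 7.4 with 0.1 M HEPES. Flavone (stock ~10−5 M range) in 0.1 M HEPES pH 7.4 CH3OH/H2O was titrated with FeNTA. UV-vis spectra recorded at 25.0(2) °C, l = 1 cm. Constants fitted with Specfit. Ternary complexes checked by negative-mode ESI-MS.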

[3] = UV–vis absorption spectrophotometric titrations versus pH; assay type: physicochemical; details: CH3OH/H2O (80/20 w/w); I = 0.1 M (NEt4ClO4); T = 25.0(2) °C
Summary of the method: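 Flavone at 10−5−10−4 M in CH3OH/H2O was acidified, then titrated with base over 2 < pH < 12, with full equilibration after each addition. Spectra taken through a quartz immersion probe (l = 1 cm). Specfit analysis gave the 6-OH protonation constants and the spectra of the protonated species.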

[4] = Stability of the flavone toward oxidation during the kinetic measurements; assay type: physicochemical; details: acidic conditions; CH3OH/H2O (80/20 w/w)
[5] = Cyclic voltammetry in DMSO; assay type: physicochemical; details: 200 mV s^–1
Summary of the method: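 Flavone at ~2−2.5 mM in DMSO with 0.1 M n-Bu4NPF6 under Ar at 25 °C. Three-electrode cell: polished glassy carbon disk (0.07 cm2) working electrode, Pt wire counter, KCl(3 M)/Ag/AgCl reference (+210 mV vs NHE). Sweep rates 50 mV s−1 to 6 V s−1; peak potentials read at 200 mV s−1. E1/2 taken from the […] reduction wave.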

[6] = Diffusion-ordered spectroscopy NMR; assay type: physicochemical
[7] = cited from earlier work

| SMILES | log K*FFe, conditional stability constant of the ferric complex [1] | log K*L·FeNTA (3σ), stability constant of the ferric NTA complex [2] | E1/2 of the quasireversible signal (carbonyl) [5] | other results |
| --- | --- | --- | --- | --- |
| COc1ccc(-c2cc(=O)c3c(O)c(OC)c(OC)cc3o2)cc1 [salvigenin, reference compound] | 5.8(2) | 5.8(7) |  |  |
| O=c1cc(-c2ccc(O)cc2)oc2cc(O)cc(O)c12 [apigenin] | 5.5(1) |  |  |  |
| COc1ccc(-c2cc(=O)c3c(O)c(O)c(OC)cc3o2)cc1 [FOMe, ladanein] | 6.0(3) | 4.7(4) | −1.93 V/KCl(3 M)/Ag/AgCl | log K^h (±σ), protonation constant (6-OH group) [3]: 10.33(5); stability of the free ligand in the absence of Fe(III) [4]: remained unaltered over a long period; log K*L·FeNTA (3σ), stability constant of the ferric NTA complex ([2]; listed as FOMe/ladanein): 4.7(4) and 4.9(6); D0, diffusion coefficient [6]: 2.34 × 10^–6 cm^2 s^–1 |
| O=c1cc(-c2ccccc2)oc2cccc(O)c12 [5-OH-flavone] |  |  |  | pKa (5-OH) ([7]; CH3OH/water 1/1 w/w): 11.34; pKa (5-OH) ([7]; dioxane/water 1/1 w/w): 11.44 |
| O=c1cc(-c2ccccc2)oc2ccccc12 [F, 2-phenyl-chromone, reference compound] |  |  | −1.59 V/KCl(3 M)/Ag/AgCl |  |
